# Measurements published in paper PMC5221453 (British Journal of Pharmacology, 2016).
# Read-outs that look alike come from different tables or passages of the source.
# Experiments:
# human S1P1 receptor = human S1P1 receptor (Homo sapiens, UniProt P21453); test: Ca2+ mobilization assay, human S1P1 receptor-expressing cells; format: cell-based
# cynomolgus monkeys = format: in vivo, cynomolgus monkeys (Macaca fascicularis); conditions: conscious monkeys, oral, doses up to 30 mg·kg^−1
# healthy subjects [1] = test: Phase I multiple ascending dose trial: peripheral lymphocyte counts; format: in vivo, human; conditions: 0.75 mg, day 21
# Procedure, shortened: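 Healthy men received oral test compound (0.125–0.75 mg) or placebo for 21 days in the fed state. Absolute lymphocyte counts were taken at screening and on days −2, 1–12, 14, 16, 18, 20–25, 28, 35, 42, 56 and 70.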
# healthy subjects [2] = test: Phase I multiple ascending dose trial: heart rate and ECG; format: in vivo, human
# Procedure, shortened: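 Healthy men received oral test compound at 0.125–0.75 mg or placebo for 21 days, fed. Heart rate came from 24 h 12-lead Holter ECG against a day −1 baseline, with telemetry on day 1. Mean hourly rate was fitted by a linear mixed model with a pre-dose covariate. The 1–12 h nadir was compared by ANCOVA (day −1 covariate), giving LS mean differences versus placebo with 95% CI.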
# [3] = Phase I multiple ascending dose trial: pharmacokinetic assessment; format: in vivo, human
# Procedure, shortened: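 Healthy men received oral test compound (0.125–0.75 mg, 10 per dose) for 21 days, fed. Blood was sampled on days 1–12, 14, 16, 18, 20–25, 28, 35, 42, 56 and 70. Parent and phosphate metabolite were measured in plasma and urine by validated LC/MS/MS, with LLOQ 0.05 ng·mL−1.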
# healthy subjects [4] = test: Phase I multiple ascending dose trial: adverse events; format: in vivo, human
# Procedure, shortened: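 Randomized, double-blind, placebo-controlled, parallel multiple-ascending-dose study in healthy men aged 18–45. Oral test compound was given at 0.125, 0.25, 0.5 or 0.75 mg (10 subjects per dose) or placebo (n = 10) over 21 days in the fed state. Follow-up visits were on days 28, 35, 42, 56 and 70. Adverse events were recorded throughout the study.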
# humans [5] = conditions: cited from earlier work; for decrease in the lymphocyte count: psoriasis patients, ref Vaclavkova et al., 2014
# [6] = humans, ref Gergely et al., 2012, Brooks et al., 2013, Brossard et al.; cited from earlier work
# [7] = system: cardiac Na+ and Ca2+ channels in HCMs; test: Cardiac Na+ and Ca2+ channels in HCMs; format: cell-based, human; conditions: data not shown
# humans [8] = conditions: clinical dose 0.5 mg, ref Schmouder et al., 2012; cited from earlier work
# human S1P3 receptor = human S1P3 receptor (Homo sapiens, UniProt Q99500); test: Ca2+ mobilization assay, human S1P3 receptor-expressing cells; format: cell-based
# Chain of human S1P3 receptor (Q99500 whole entry): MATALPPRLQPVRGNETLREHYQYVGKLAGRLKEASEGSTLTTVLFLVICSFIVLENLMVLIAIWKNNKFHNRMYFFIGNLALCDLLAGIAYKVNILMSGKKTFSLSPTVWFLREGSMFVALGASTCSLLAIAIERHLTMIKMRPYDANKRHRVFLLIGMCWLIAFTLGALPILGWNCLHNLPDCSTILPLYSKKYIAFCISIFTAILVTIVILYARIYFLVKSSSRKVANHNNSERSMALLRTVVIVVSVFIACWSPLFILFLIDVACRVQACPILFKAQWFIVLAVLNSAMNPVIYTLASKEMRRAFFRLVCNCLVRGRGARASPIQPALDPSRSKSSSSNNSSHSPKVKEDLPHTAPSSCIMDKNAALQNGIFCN
# human S1P4 receptor = biological target: T1, human S1P4 receptor (Homo sapiens, UniProt O95977); test: Ca2+ mobilization assay, human S1P4 receptor-expressing cells; format: cell-based
# T1 sequence (O95977 1-384): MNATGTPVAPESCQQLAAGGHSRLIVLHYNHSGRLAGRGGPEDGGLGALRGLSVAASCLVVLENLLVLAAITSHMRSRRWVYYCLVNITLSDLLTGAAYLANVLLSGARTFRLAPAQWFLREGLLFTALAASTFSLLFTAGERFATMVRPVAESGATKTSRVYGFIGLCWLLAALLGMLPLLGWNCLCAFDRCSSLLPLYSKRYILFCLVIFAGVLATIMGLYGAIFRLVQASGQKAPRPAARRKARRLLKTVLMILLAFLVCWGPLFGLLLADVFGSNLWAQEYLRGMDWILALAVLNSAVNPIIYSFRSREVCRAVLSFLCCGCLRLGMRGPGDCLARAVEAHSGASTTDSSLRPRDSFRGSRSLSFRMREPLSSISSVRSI
# [9] = system: GIRK channels in human atrial myocytes; test: Human GIRK channel assay in human atrial myocytes; format: cell-based; conditions: 20 μmol·L^−1 carbachol
# Procedure, shortened: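 Atrial myocytes were isolated from a human atrial specimen taken during cardiac surgery. GIRK current was recorded by whole-cell patch clamp at 37 ± 1°C and elicited by rapid superfusion with 20 μmol·L−1 carbachol. Current was read on a pulse to −100 mV from a −90 mV holding potential. Values were normalized to the carbachol-evoked increase. Four myocytes per condition were analysed by a blinded researcher.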
# [10] = Tissue distribution in rats; format: in vivo, SD rats; conditions: rat, single oral 1 mg·kg^−1 of amiselimod or fingolimod
# Procedure, shortened: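 SD rats fasted 15 h received a single oral 1 mg·kg−1 test compound without anaesthesia. Rats killed at 24 or 48 h were fed at 8 h. Plasma and heart homogenates underwent solid-phase extraction. Parent and phosphate metabolite were measured by LC–MS/MS. Parameters were derived by non-compartmental analysis. Dosing/sampling and analysis were done by separate researchers unaware of treatment.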
# [11] = healthy subjects receiving amiselimod, all doses
# Chain of human S1P1 receptor (P21453 whole entry): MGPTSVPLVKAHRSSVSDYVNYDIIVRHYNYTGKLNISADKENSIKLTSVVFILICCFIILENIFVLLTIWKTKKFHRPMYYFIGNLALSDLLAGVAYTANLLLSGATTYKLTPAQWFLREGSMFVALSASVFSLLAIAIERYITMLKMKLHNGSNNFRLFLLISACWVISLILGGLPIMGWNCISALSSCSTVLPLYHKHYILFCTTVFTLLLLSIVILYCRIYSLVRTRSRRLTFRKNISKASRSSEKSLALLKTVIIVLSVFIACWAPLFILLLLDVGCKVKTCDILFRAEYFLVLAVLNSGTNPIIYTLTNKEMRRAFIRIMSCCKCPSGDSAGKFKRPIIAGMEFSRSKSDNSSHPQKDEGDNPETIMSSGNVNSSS
compound,measurement,setting,value
"CCCCCCCOc1ccc(CCC(N)(CO)CO)cc1C(F)(F)F.Cl [Amiselimod, 2‐amino‐2‐{2‐[4‐(heptyloxy)‐3‐(trifluoromethyl)phenyl]ethyl}propan‐1,3‐diol hydrochloride]",EC50,human S1P1 receptor,> 1 µM
same,agonist activity at S1P1 receptors,human S1P1 receptor; up to 1000 nmol·L^−1,no agonist activity
same,effect on blood pressure,cynomolgus monkeys,did not affect
same,"effects on heart rate or ECG parameters (PR interval, QRS duration, QT interval, QTc)",cynomolgus monkeys,no effects
same,decrease in trough lymphocyte counts,healthy subjects [1],60%
same,"nadir (1–12 h) mean hourly heart rate, LS mean","healthy subjects [2]; 0.5 mg, day 1",62.213 bpm
same,"nadir (1–12 h) mean hourly heart rate, LS mean","healthy subjects [2]; 0.75 mg, day 1",61.952 bpm
same,"ECG Holter transient AV conduction abnormalities, subjects",healthy subjects [2]; 0.125–0.75 mg,five subjects
same,"PR interval, QRS width, QT interval, QTcB interval, QTcF interval and RR interval",healthy subjects [2]; 0.125–0.75 mg,not affected
same,decrease in heart rate versus placebo,"healthy subjects [2]; up to the 0.75 mg dose, day 1",no significant decrease
same,accumulation ratios (range),"[3]; healthy subjects, after 21 day dosing",16–29
same,administered dose excreted in the urine,"[3]; healthy subjects, day 21",Less than 0.2%
same,mean t1/2,"[3]; healthy subjects, plasma, across 0.125–0.75 mg doses",380 to 420 h
same,period of accumulation to steady state,"[3]; humans, inferred from long t1/2",approximately 10 weeks
same,"mild AEs, subjects",healthy subjects [4]; 0.125 mg,8 subjects
same,"moderate AEs, subjects",healthy subjects [4]; 0.125 mg,1 subjects
same,"mild AEs, subjects",healthy subjects [4]; 0.25 mg,4 subjects
same,"mild AEs, subjects",healthy subjects [4]; 0.5 mg,9 subjects
same,"moderate AEs, subjects",healthy subjects [4]; 0.5 mg,1 subjects
same,"mild AEs, subjects",healthy subjects [4]; 0.75 mg,7 subjects
same,"moderate AEs, subjects",healthy subjects [4]; 0.75 mg,1 subjects
same,number of subjects reporting AEs,healthy subjects [4]; [11],28 subjects
same,total number of AEs reported,healthy subjects [4]; [11],74 AEs
same,severe AEs or serious AEs,"healthy subjects [4]; healthy subjects, during the study",no severe AEs or serious AEs
CC(C)Oc1ccc(-c2nc(-c3cccc4c3CC[C@@H]4NCCO)no2)cc1C#N [ozanimod],lymphocyte count decrease from baseline,"humans [5]; 1 mg, healthy volunteers, ref Olson et al., 2013, Sandborn et al., 2015",65%
same,t1/2,[6],17.1 h
"CCCCCCCCc1ccc(CCC(N)(CO)CO)cc1 [Fingolimod, fingolimod]",effect on cardiac Na+ and Ca2+ channels,[7],did not affect
same,decrease in heart rate,humans [8],6.2 bpm
same,lymphocyte counts decreased below the baseline,"humans [5]; 0.5 mg, RRMS patients, ref Kappos et al., 2010",73%
CCC/N=C1\S/C(=C\c2ccc(OC[C@H](O)CO)c(Cl)c2)C(=O)N1c1ccccc1C [ponesimod],decrease in the lymphocyte count,"humans [5]; 20 mg, Phase II",56%
same,decrease in the lymphocyte count,"humans [5]; 40 mg, Phase II",65%
same,t1/2,[6],21.7 to 33.4 h
CCc1cc(/C(C)=N/OCc2ccc(C3CCCCC3)c(C(F)(F)F)c2)ccc1CN1CC(C(=O)O)C1 [siponimod],lymphocyte count decrease,"humans [5]; 2 mg, RRMS patients, Phase II, ref Selmaj et al., 2013",70%
same,t1/2,[6],21.9 to 36.3 h
"CCCCCCCCCCCCC/C=C/[C@@H](O)[C@@H](N)COP(=O)(O)O [S1P, sphingosine 1‐phosphate]",EC50,human S1P1 receptor,0.00018 µM
same,EC50,human S1P3 receptor,0.00016 µM
same,EC50,human S1P4 receptor,0.0827 µM
same,"GIRK current reached, of the maximal current increase evoked by carbachol",[9],more than 90%
"CCCCCCCCc1ccc(CC[C@](N)(CO)COP(=O)(O)O)cc1 [Fingolimod‐P, Fingolimod phosphate]",EC50,"human S1P4 receptor; read-out: EC50 values (95% CI), S1P4, agonist activity, intracellular Ca2+ mobilization, geometric mean",0.0663 µM
same,heart AUC0–last,[10],17 182 ng·h·g^−1
same,heart Cmax,[10],479 ng/g
same,plasma AUC0–last,[10],0.556 µg·h/mL
same,effect on cardiac Na+ and Ca2+ channels,[7],did not affect
